Assay [1] addresses T1, Chromosome-associated kinesin KIF4A (Homo sapiens) (UniProt O95239).
T1 sequence (whole entry): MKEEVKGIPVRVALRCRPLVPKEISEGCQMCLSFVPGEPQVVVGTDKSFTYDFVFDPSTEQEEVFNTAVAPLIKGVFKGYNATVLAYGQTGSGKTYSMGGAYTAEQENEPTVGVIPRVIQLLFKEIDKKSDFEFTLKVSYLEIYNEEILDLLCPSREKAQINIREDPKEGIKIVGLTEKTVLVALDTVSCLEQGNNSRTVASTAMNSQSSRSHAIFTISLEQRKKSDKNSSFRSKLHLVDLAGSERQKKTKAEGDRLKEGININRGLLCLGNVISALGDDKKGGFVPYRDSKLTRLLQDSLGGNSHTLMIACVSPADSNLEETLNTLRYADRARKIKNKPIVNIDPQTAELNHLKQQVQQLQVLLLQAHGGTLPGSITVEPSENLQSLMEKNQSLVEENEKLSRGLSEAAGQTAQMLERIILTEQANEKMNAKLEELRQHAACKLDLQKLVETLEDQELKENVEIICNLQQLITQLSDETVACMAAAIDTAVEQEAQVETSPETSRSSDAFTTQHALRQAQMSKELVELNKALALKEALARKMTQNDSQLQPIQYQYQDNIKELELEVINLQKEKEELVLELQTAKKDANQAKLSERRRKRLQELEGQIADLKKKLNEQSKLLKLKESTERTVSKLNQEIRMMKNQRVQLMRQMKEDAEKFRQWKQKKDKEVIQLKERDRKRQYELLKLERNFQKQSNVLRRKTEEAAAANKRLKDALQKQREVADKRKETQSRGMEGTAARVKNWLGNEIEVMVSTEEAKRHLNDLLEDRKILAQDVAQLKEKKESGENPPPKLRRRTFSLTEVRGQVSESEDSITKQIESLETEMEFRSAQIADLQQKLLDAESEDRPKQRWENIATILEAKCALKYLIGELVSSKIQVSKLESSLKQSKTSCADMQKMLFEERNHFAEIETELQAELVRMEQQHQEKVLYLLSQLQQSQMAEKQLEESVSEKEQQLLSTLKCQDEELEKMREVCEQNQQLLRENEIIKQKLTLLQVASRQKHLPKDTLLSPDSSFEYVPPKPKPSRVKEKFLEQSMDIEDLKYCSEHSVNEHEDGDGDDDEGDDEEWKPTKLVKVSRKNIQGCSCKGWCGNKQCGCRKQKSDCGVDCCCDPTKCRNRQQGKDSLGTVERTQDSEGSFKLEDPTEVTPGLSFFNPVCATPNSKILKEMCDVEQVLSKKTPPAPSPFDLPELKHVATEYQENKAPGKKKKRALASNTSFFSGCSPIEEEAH
The assay is described as follows: Inhibition of porcine brain microtubule-stimulated human recombinant GST-tagged Kif4A ATPase activity at 15 uM by microplate reader in presence of Mg2+ ATP relative to control. The essentials:
(§1)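 Each kinesin motor domain was tested against MT-stimulated ATPase at 22 °C in triplicate, with compounds at 15 µM. Buffer was 7.5 mM PIPES-NaOH pH 7.0 with MgCl2, Taxol, ELIPA reagents and 1.25 mg/mL MTs. Reactions were started with 1 mM Mg2+ATP and read kinetically at 360 nm. Monastrol and AMP-PNP (1 mM) were the controls.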

The target of assay [2] is T2, Kinesin-like protein KIFC3 (Homo sapiens) (UniProt Q9BVG8).
T2 sequence (whole entry): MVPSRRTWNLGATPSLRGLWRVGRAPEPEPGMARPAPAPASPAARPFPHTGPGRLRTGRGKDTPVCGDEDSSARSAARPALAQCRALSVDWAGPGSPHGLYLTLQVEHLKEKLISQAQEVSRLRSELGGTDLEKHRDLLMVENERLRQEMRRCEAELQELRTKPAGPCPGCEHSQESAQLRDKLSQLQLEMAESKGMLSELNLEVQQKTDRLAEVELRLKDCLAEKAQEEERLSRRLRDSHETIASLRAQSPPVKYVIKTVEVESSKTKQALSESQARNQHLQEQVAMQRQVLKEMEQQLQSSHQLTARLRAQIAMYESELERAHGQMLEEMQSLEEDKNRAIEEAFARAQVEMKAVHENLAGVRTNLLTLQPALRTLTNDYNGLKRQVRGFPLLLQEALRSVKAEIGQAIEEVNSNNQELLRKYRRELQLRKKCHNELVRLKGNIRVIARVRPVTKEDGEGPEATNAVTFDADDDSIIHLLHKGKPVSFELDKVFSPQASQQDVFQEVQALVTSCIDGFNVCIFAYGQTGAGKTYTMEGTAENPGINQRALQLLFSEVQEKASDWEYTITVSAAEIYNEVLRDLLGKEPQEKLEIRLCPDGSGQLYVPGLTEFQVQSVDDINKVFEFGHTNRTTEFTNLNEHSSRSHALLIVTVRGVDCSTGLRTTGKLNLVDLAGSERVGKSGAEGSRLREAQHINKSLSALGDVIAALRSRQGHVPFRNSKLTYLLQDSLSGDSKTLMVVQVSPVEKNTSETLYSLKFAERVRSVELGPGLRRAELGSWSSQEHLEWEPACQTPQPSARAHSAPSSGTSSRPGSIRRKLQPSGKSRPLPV
Kind of assay: Inhibition of porcine brain microtubule-stimulated human recombinant GST-tagged KIFC3 ATPase activity at 15 uM by microplate reader in presence of Mg2+ ATP relative to control. The essentials:
as §1

Structures are written as SMILES.

The inhibition is the drop in the measured response relative to a control, in per cent. Turning to `COc1cccc2[nH]cc(/C(C#N)=C/c3cccnc3)c12`, the inhibition in assay [1] and in assay [2] was less than 20% each time.

On to `COc1ccc2[nH]cc(/C(C#N)=C/c3cccnc3)c2c1`, for which the inhibition in assay [1] and in assay [2] was less than 20% each time.

For the molecule `N#C/C(=C\c1ccc2c(c1)OCO2)c1c[nH]c2ccccc12`, the inhibition in assay [1] and in assay [2] was less than 20% in each case.

Take `N#C/C(=C\c1cccnc1)c1c[nH]c2ccc(OCc3ccccc3)cc12`: the inhibition in assay [1] and in assay [2] was less than 20% throughout.

For `COc1ccc2c(/C(C#N)=C/c3cccnc3)c[nH]c2c1`, the inhibition in assay [1] and in assay [2] was less than 20% each time.

For the molecule `CCOC(=O)C1=C(C)NC(=S)NC1c1cccc(O)c1` (configuration not stated), the inhibition in assay [1] and in assay [2] was less than 20% throughout.

The record behind these values is ChEMBL document CHEMBL3751740, “New MKLP-2 inhibitors in the paprotrain series: Design, synthesis and biological evaluations” (Bioorg Med Chem, 2016).
